Measured values from ChEMBL document CHEMBL2203262, “The design and synthesis of indazole and pyrazolopyridine based glucokinase activators for the treatment of type 2 diabetes mellitus” (Bioorg Med Chem Lett, 2012).
pEC50, pIC50: −log10 of the molar value. ≈ marks a conversion by molar mass, not a printed value. Blank lines part the entries; values can stand above or below the compound they belong to.

Experiments:
[1] = Passive permeability of the compound in dog RRCK cells; assay type: ADME, cell-based, Canis lupus familiaris, MDCKII-LE; conditions: MDCK, read-out: permeability
In short: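 Passive permeability measured in the RRCK cell line; reported as 10^-6 cm/s.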

[2] = Kinetic solubility of the compound; assay type: physicochemical; conditions: read-out: Kinetic_solubility
Hexokinase-4 [3] = target: T1, Hexokinase-4 (Homo sapiens, UniProt P35557); experiment: Activation of recombinant human glucokinase assessed measuring rate of glucose 6-phosphate formation using G6PDH/NADP coupling
T1 sequence (P35557 whole entry): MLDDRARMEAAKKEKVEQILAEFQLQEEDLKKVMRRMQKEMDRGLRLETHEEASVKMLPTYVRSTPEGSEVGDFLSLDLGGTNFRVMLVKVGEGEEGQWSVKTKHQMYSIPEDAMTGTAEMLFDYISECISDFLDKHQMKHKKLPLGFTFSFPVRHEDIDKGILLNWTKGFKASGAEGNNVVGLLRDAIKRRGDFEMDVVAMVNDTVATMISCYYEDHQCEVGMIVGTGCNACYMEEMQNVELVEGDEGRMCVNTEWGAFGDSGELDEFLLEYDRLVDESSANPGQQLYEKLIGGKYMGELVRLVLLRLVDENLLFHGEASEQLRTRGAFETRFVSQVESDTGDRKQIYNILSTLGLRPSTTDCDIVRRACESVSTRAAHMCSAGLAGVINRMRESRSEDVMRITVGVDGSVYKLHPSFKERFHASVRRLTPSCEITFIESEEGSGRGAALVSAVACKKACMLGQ

[4] = Intrinsic clearance of the compound in human liver microsomes; assay type: ADME, Microsome; conditions: read-out: CLH
In short: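 Human liver microsomal stability; intrinsic clearance expressed as ml/min/kg.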

[5] = Fraction unbound in rat plasma; assay type: ADME, cell-free
Salmonella typhimurium = experiment: Genotoxicity in Salmonella typhimurium by Ames test; assay type: toxicity, organism-based; conditions: salmonella enterica subsp. enterica serovar typhimurium
[6] = target: Voltage-gated inwardly rectifying potassium channel KCNH2 (Homo sapiens, UniProt Q12809); experiment: Inhibition of human ERG by patch clamp assay
Sequence of Voltage-gated inwardly rectifying potassium channel KCNH2 (Q12809 whole entry): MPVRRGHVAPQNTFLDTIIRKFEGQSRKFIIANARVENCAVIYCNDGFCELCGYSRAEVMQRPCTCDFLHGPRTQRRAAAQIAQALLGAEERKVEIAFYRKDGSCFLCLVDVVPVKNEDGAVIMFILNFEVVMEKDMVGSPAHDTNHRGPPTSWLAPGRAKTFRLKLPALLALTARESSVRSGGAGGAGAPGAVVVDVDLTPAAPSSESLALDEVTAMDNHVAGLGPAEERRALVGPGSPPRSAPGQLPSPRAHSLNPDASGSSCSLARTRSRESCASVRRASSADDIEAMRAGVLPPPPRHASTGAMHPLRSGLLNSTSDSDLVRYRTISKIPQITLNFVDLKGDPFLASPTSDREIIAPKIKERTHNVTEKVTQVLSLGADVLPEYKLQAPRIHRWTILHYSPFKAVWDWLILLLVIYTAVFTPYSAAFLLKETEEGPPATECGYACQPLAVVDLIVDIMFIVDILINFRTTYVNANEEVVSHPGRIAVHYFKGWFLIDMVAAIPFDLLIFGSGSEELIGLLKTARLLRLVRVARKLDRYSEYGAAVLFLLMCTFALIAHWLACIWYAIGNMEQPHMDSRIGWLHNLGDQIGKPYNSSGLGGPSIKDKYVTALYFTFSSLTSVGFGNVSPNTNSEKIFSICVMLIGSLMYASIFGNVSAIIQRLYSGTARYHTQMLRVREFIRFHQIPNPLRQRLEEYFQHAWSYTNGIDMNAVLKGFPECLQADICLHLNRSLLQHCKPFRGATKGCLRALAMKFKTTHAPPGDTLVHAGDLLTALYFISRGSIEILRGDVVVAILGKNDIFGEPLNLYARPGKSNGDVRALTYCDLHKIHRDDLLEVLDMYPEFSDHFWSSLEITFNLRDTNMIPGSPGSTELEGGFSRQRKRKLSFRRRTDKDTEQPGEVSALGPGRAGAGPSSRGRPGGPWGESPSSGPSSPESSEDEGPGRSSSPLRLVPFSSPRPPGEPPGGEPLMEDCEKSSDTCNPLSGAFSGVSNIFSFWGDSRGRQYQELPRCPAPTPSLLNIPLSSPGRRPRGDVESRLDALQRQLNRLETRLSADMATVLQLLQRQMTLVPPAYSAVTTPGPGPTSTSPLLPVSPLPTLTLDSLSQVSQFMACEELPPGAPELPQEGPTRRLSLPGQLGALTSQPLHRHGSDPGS

[7] = Half life in Wistar-Han rat at 5 mg/kg, po; assay type: ADME, organism-based; set-up: dose 5 mg/kg, route oral; conditions: in vivo
Hexokinase-4 [8] = target: T2, Hexokinase-4 (Rattus norvegicus, UniProt P17712); experiment: Activation of recombinant rat glucokinase assessed measuring rate of glucose 6-phosphate formation using G6PDH/NADP coupling
T2 sequence (P17712 whole entry): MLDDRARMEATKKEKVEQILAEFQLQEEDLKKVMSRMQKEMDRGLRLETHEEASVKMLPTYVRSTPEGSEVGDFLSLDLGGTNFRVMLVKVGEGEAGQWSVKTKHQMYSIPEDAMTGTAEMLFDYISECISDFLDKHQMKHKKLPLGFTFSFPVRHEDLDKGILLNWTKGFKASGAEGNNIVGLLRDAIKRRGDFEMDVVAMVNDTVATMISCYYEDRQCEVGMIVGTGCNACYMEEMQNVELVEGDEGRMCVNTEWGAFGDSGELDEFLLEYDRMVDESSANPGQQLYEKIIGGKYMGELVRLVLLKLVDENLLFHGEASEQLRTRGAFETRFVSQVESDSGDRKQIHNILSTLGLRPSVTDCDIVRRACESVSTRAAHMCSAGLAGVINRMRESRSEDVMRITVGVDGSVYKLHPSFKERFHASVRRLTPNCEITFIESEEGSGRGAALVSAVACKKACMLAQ
In short: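 Recombinant rat glucokinase; glucose 6-phosphate formation rate followed by G6PDH/NADP coupling. Matrix format: activator at 22 concentrations (0 to 100 µM range as printed) × 16 glucose concentrations (0 to 100 mM). Nonessential activator model fitted; EC50 = concentration giving half-maximal reduction in glucose Km.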

Rattus norvegicus [9] = experiment: Antidiabetic activity in po dosed Sprague-Dawley rat assessed as reduction of plasma glucose AUC excursion by oral glucose tolerance test; assay type: functional, organism-based
In short: (§1)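 Sprague-Dawley rats fasted overnight, dosed orally at t = −60 min with 10, 25, 100 or 250 mg/kg as suspension in 30% sulfobutylether/water. Oral glucose challenge 2 g/kg at t = 0 min.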

[10] = Oral bioavailability in Wistar-Han rat at 5 mg/kg; assay type: ADME, organism-based; conditions: in vivo
[11] = Drug excretion in Wistar-Han rat urine at 1 mg/kg, iv; assay type: ADME, organism-based; set-up: dose 1 mg/kg, route intravenous; conditions: read-out: Drug excretion
[12] = Half life in Wistar-Han rat at 1 mg/kg, iv; assay type: ADME, organism-based; set-up: dose 1 mg/kg, route intravenous; conditions: in vivo
In short: (§2)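 Wistar-Han rats, n = 3 animals/group. Single intravenous dose of 1 mg/kg; plasma pharmacokinetic parameters determined.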

[13] = Lipophilicity, log D of the compound by shake flask method; assay type: physicochemical; conditions: octanol/water
[14] = Cmax in Wistar-Han rat at 1 mg/kg, iv; assay type: ADME, organism-based; set-up: dose 1 mg/kg, route intravenous; conditions: in vivo; in short: as §2
[15] = AUC in Wistar-Han rat at 5 mg/kg, po; assay type: ADME, organism-based; set-up: dose 5 mg/kg, route oral; conditions: plasma
In short: (§3)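 Pharmacokinetics in Wistar-Han rats, n = 3 animals per group. Intravenous dosing was at 1 mg/kg, and oral dosing was at 5 mg/kg. Plasma AUC, Cmax, t1/2, clearance, Vdss and oral bioavailability were derived. Urine was collected after the i.v. dose to assess renal excretion.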

Rattus norvegicus [16] = experiment: Antidiabetic activity in Sprague-Dawley rat assessed as reduction of plasma glucose AUC excursion at 250 mg/kg, po by oral glucose tolerance test; assay type: functional; set-up: scale not given: the % may be the effect or the level left; in short: as §1
[17] = AUC in Wistar-Han rat at 1 mg/kg, iv; assay type: ADME, organism-based; set-up: dose 1 mg/kg, route intravenous; conditions: plasma; in short: as §3
[18] = Fraction unbound in human plasma; assay type: ADME, cell-free
Rattus norvegicus [19] = experiment: Toxicity in Sprague-Dawley rat assessed as hypoglycemia at 10 to 250 mg/kg, po; assay type: organism-based; set-up: dose 10-250 mg/kg, route oral; conditions: in vivo
In short: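 Oral glucose tolerance test in overnight-fasted Sprague-Dawley rats. Single oral dose of 10–250 mg/kg (suspension in 30% sulfobutylether/water) given at t = −60 min, then 2 g/kg glucose orally at t = 0. Hypoglycemia defined as blood glucose <60 mg/dL. n = 7/group.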

INS1 = experiment: Increase of glucose-stimulated insulin secretion in rat INS-1 cells
[20] = Clearance in Wistar-Han rat at 1 mg/kg, iv; assay type: ADME, organism-based; set-up: dose 1 mg/kg, route intravenous; conditions: in vivo; in short: as §2
[21] = Genotoxicity in micronucleus
[22] = Cmax in Wistar-Han rat at 5 mg/kg, po; assay type: ADME, organism-based; set-up: dose 5 mg/kg, route oral; conditions: in vivo
[23] = Volume of distribution at steady state in Wistar-Han rat at 1 mg/kg, iv; assay type: ADME, organism-based; set-up: dose 1 mg/kg, route intravenous; conditions: in vivo, read-out: Vdss; in short: as §2

Papp [1]: 10.6 ×10⁻⁶ cm/s
solubility kinetic [2]: 69 µM (≈ 31.2 µg/mL)
pEC50 (Hexokinase-4 [3]): 6.01
CLint scaled [4]: < 8 mL/min/kg
SMILES: CCS(=O)(=O)c1ccc(Oc2cc(C(=O)Nc3cnc(C)cn3)cc3nn(C)cc23)cc1

Papp [1]: 14.6 ×10⁻⁶ cm/s
solubility kinetic [2]: 351 µM (≈ 151 µg/mL)
CLint scaled [4]: 12.3 mL/min/kg
SMILES: Cc1cnc(NC(=O)c2cc(Oc3ccc(C(=O)N(C)C)cc3)c3cn(C)nc3c2)cn1

Papp [1]: 15.5 ×10⁻⁶ cm/s
solubility kinetic [2]: 0.5 µM (≈ 0.232 µg/mL)
pEC50 (Hexokinase-4 [3]): 5.69
CLint scaled [4]: < 8 mL/min/kg
SMILES: Cc1cnc(NC(=O)c2cc(Oc3ccc(S(C)(=O)=O)cc3)c3cn(C4CC4)nc3c2)cn1

Papp [1]: 6.3 ×10⁻⁶ cm/s
solubility kinetic [2]: 24.4 µM (≈ 11.4 µg/mL)
pEC50 (Hexokinase-4 [3]): 5.81
CLint scaled [4]: < 8.9 mL/min/kg
SMILES: Cc1cnc(NC(=O)c2cc(Oc3ccc(S(C)(=O)=O)cc3)c3cn(CCO)nc3c2)cn1

SMILES: CCn1cc2c(Oc3cnc(C(=O)N4CCC4)c(F)c3)cc(C(=O)Nc3cnc(C)cn3)cc2n1
fraction unbound [5]: 0.18
Activity (Salmonella typhimurium): Non-toxic
Papp [1]: 16.3 ×10⁻⁶ cm/s
pIC50 [6]: < 3.52
half-life [7]: 2.6 h
pEC50 (Hexokinase-4 [8]): 6.46
Activity (Rattus norvegicus [9]): Dose-dependent effect
solubility kinetic [2]: 84.8 µM (≈ 40.3 µg/mL)
bioavailability [10]: 69%
dose excreted [11]: < 1%
half-life [12]: 1 h
logD [13]: 2.01
Cmax [14]: 1820 ng/mL
AUC [15]: 5440 ng·h/mL
Activity (Rattus norvegicus [16]): 22%
AUC [17]: 1580 ng·h/mL
fraction unbound [18]: 0.2
Activity (Rattus norvegicus [19]): Non-toxic
pEC50 (INS1): 6.77
pEC50 (Hexokinase-4 [3]): 6.92
clearance [20]: 10.5 mL/min/kg
Activity [21]: Non-toxic
Cmax [22]: 1490 ng/mL
Vd [23]: 0.61 L/kg
CLint scaled [4]: < 8 mL/min/kg

Papp [1]: 20.4 ×10⁻⁶ cm/s
solubility kinetic [2]: 454 µM (≈ 199 µg/mL)
pEC50 (Hexokinase-4 [3]): 5.71
CLint scaled [4]: < 8 mL/min/kg
SMILES: Cc1cnc(NC(=O)c2cc(Oc3ccc(S(C)(=O)=O)cc3)c3cn(C)nc3c2)cn1

Papp [1]: 11.5 ×10⁻⁶ cm/s
solubility kinetic [2]: 446 µM (≈ 193 µg/mL)
pEC50 (Hexokinase-4 [3]): 6.04
CLint scaled [4]: < 8 mL/min/kg
SMILES: Cc1cnc(NC(=O)c2cc(Oc3cnc(C(=O)N(C)C)nc3)c3cn(C)nc3c2)cn1

pEC50 (Hexokinase-4 [3]): 5.63
SMILES: Cc1cnc(NC(=O)c2cc(Oc3ccc(S(N)(=O)=O)cc3)c3cn(C)nc3c2)cn1

Papp [1]: 20.2 ×10⁻⁶ cm/s
solubility kinetic [2]: 328 µM (≈ 147 µg/mL)
pEC50 (Hexokinase-4 [3]): 6.40
CLint scaled [4]: < 8 mL/min/kg
SMILES: Cc1cnc(NC(=O)c2cc(Oc3cnc(C(=O)N(C)C)c(F)c3)c3cn(C)nc3c2)cn1

Papp [1]: 17.8 ×10⁻⁶ cm/s
solubility kinetic [2]: 73 µM (≈ 33.8 µg/mL)
pEC50 (Hexokinase-4 [3]): 6.29
CLint scaled [4]: < 8 mL/min/kg
SMILES: Cc1cnc(NC(=O)c2cc(Oc3ccc(S(=O)(=O)C4CC4)cc3)c3cn(C)nc3c2)cn1

Papp [1]: 17 ×10⁻⁶ cm/s
solubility kinetic [2]: 123 µM (≈ 53.2 µg/mL)
logD [13]: 1.87
pEC50 (Hexokinase-4 [3]): 6.21
CLint scaled [4]: 13.7 mL/min/kg
SMILES: Cc1cnc(NC(=O)c2cc(Oc3cnc(C(=O)N(C)C)cn3)c3cc(C)nn3c2)cn1

Papp [1]: 11.9 ×10⁻⁶ cm/s
solubility kinetic [2]: 70 µM (≈ 32.3 µg/mL)
pEC50 (Hexokinase-4 [3]): 6.47
CLint scaled [4]: < 8 mL/min/kg
SMILES: Cc1cnc(NC(=O)c2cc(Oc3cnc(C(=O)N4CCC4)c(F)c3)c3cn(C)nc3c2)cn1

logD [13]: 2.16
CLint scaled [4]: < 8 mL/min/kg
SMILES: Cc1cnc(NC(=O)c2cc(Oc3cnc(C(=O)N(C)C)cn3)c3cc(C)oc3c2)cn1

Papp [1]: 20.8 ×10⁻⁶ cm/s
solubility kinetic [2]: 192 µM (≈ 83 µg/mL)
logD [13]: 0.83
pEC50 (Hexokinase-4 [3]): 6.00
CLint scaled [4]: < 8.5 mL/min/kg
SMILES: Cc1cnc(NC(=O)c2cc(Oc3cnc(C(=O)N(C)C)cn3)c3cn(C)nc3c2)cn1

Papp [1]: 13.4 ×10⁻⁶ cm/s
solubility kinetic [2]: 2.1 µM (≈ 0.948 µg/mL)
pEC50 (Hexokinase-4 [3]): 6.11
CLint scaled [4]: < 8 mL/min/kg
SMILES: CCn1cc2c(Oc3ccc(S(C)(=O)=O)cc3)cc(C(=O)Nc3cnc(C)cn3)cc2n1

Papp [1]: 13.6 ×10⁻⁶ cm/s
solubility kinetic [2]: 134 µM (≈ 62.5 µg/mL)
pEC50 (Hexokinase-4 [3]): 6.36
CLint scaled [4]: < 8 mL/min/kg
SMILES: Cc1cnc(NC(=O)c2cc(Oc3ccc(S(=O)(=O)N(C)C)cc3)c3cn(C)nc3c2)cn1

Papp [1]: 14.2 ×10⁻⁶ cm/s
solubility kinetic [2]: 2.3 µM (≈ 1.07 µg/mL)
pEC50 (Hexokinase-4 [3]): 6.51
CLint scaled [4]: < 8 mL/min/kg
SMILES: CCCn1cc2c(Oc3ccc(S(C)(=O)=O)cc3)cc(C(=O)Nc3cnc(C)cn3)cc2n1

solubility kinetic [2]: 27 µM (≈ 12.2 µg/mL)
CLint scaled [4]: < 8.6 mL/min/kg
SMILES: CNS(=O)(=O)c1ccc(Oc2cc(C(=O)Nc3cnc(C)cn3)cc3nn(C)cc23)cc1

Papp [1]: 13.8 ×10⁻⁶ cm/s
solubility kinetic [2]: 367 µM (≈ 170 µg/mL)
logD [13]: 1.8
pEC50 (Hexokinase-4 [3]): 6.64
CLint scaled [4]: 10.4 mL/min/kg
SMILES: CCn1cc2c(Oc3cnc(C(=O)N(C)C)c(F)c3)cc(C(=O)Nc3cnc(C)cn3)cc2n1
